Molecular target: Epidermal growth factor receptor (Homo sapiens) (UniProt P00533)
Assay: Inhibition of EGFR at 10 uM
How it was run: (§1)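 Wells were precoated with 20 μg/mL poly(Glu,Tyr)4:1 substrate, then given an 8 μM ATP solution (added concentration) and compound. Purified EGFR or Src in kinase buffer ran for 60 min at 37 °C, in triplicate, with 0.1% DMSO as negative control. Phosphotyrosine was detected with PY99, HRP anti-mouse IgG and o-phenylenediamine/H2O2 at A490. Inhibition % = [1 − A490/A490 control] × 100, and IC50 was taken from inhibition curves.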

Chain of Epidermal growth factor receptor (Homo sapiens) (P00533 whole entry): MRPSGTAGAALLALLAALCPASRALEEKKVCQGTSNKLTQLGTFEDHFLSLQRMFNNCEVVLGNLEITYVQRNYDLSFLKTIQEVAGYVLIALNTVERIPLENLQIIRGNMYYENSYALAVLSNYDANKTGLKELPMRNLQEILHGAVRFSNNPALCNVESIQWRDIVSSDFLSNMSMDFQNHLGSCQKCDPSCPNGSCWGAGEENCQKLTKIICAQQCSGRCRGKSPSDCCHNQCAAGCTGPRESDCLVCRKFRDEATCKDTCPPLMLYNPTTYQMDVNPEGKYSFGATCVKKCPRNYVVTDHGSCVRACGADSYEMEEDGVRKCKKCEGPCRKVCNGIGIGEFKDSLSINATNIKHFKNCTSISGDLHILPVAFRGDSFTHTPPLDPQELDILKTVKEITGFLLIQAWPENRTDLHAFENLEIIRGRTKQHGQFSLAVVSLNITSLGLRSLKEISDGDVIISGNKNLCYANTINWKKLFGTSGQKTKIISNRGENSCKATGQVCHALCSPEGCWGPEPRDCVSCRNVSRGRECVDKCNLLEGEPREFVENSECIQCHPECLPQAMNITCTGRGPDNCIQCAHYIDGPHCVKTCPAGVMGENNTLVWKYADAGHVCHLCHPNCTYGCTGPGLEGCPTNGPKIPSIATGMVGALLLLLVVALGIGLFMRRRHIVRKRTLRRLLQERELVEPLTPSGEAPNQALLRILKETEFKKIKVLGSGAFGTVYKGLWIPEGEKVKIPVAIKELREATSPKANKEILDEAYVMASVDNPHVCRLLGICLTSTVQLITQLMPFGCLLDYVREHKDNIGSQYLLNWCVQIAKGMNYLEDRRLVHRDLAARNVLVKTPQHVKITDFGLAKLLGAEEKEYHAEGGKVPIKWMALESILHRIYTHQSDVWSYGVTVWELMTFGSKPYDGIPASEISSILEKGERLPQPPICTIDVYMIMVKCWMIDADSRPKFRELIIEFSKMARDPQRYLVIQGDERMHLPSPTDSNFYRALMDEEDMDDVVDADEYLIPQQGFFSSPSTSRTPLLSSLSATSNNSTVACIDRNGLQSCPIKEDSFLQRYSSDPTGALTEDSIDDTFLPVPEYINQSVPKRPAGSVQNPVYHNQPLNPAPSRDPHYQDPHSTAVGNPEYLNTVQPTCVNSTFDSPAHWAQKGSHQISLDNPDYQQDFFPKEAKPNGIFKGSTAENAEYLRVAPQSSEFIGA

| SMILES | inhibition [%] |
| --- | --- |
| C[C@@H](O)[C@H](NC(=O)OC(C)(C)C)C(=O)Oc1c(-c2ccc(O)c(O)c2)oc2cc(O)cc(O)c2c1=O | 36.8 |
| COc1cc2ncnc(Nc3ccc(OCc4ccccc4)cc3)c2cc1OC | 97.2 |
| CC(C)[C@H](NC(=O)OC(C)(C)C)C(=O)Oc1c(-c2ccc(O)c(O)c2)oc2cc(O)cc(O)c2c1=O | 21 |
| CC(C)(C)OC(=O)N[C@@H](CC(N)=O)C(=O)Oc1c(-c2ccc(O)c(O)c2)oc2cc(O)cc(O)c2c1=O | 23.8 |
| CC(=O)N[C@@H](CC(C)C)C(=O)Oc1c(-c2ccc(O)c(O)c2)oc2cc(O)cc(O)c2c1=O | 25.9 |
| C[C@H](O)[C@@H](NC(=O)OC(C)(C)C)C(=O)Oc1c(-c2ccc(O)c(O)c2)oc2cc(O)cc(O)c2c1=O | 34.6 |
| CC(C)(C)OC(=O)NCC(=O)Oc1c(-c2ccc(O)c(O)c2)oc2cc(O)cc(O)c2c1=O | 43.2 |
| CC(C)(C)OC(=O)N[C@@H](Cc1c[nH]c2ccccc12)C(=O)Oc1c(-c2ccc(O)c(O)c2)oc2cc(O)cc(O)c2c1=O | 15.6 |
| CC(=O)N[C@@H](Cc1ccccc1)C(=O)Oc1c(-c2ccc(O)c(O)c2)oc2cc(O)cc(O)c2c1=O | 20.9 |
| CC(C)C[C@@H](NC(=O)OC(C)(C)C)C(=O)Oc1c(-c2ccc(O)c(O)c2)oc2cc(O)cc(O)c2c1=O | 29.2 |
| CC(C)[C@@H](NC(=O)OC(C)(C)C)C(=O)Oc1c(-c2ccc(O)c(O)c2)oc2cc(O)cc(O)c2c1=O | 22.3 |
| CC(=O)N1CCC[C@H]1C(=O)Oc1c(-c2ccc(O)c(O)c2)oc2cc(O)cc(O)c2c1=O | 21 |
| CC(C)C[C@H](NC(=O)OC(C)(C)C)C(=O)Oc1c(-c2ccc(O)c(O)c2)oc2cc(O)cc(O)c2c1=O | 30.4 |
| CC(C)(C)OC(=O)N1CCC[C@H]1C(=O)Oc1c(-c2ccc(O)c(O)c2)oc2cc(O)cc(O)c2c1=O | 19.3 |
| C[C@H](NC(=O)OC(C)(C)C)C(=O)Oc1c(-c2ccc(O)c(O)c2)oc2cc(O)cc(O)c2c1=O | 35.9 |
| CC(C)(C)OC(=O)N[C@@H](Cc1ccccc1)C(=O)Oc1c(-c2ccc(O)c(O)c2)oc2cc(O)cc(O)c2c1=O | 35.9 |

Molecular target: T1, Proto-oncogene tyrosine-protein kinase Src (Homo sapiens, UniProt P12931)
Assay: Inhibition of Src at 10 uM
How it was run: as §1

T1 sequence (P12931 2-536 limits assumed): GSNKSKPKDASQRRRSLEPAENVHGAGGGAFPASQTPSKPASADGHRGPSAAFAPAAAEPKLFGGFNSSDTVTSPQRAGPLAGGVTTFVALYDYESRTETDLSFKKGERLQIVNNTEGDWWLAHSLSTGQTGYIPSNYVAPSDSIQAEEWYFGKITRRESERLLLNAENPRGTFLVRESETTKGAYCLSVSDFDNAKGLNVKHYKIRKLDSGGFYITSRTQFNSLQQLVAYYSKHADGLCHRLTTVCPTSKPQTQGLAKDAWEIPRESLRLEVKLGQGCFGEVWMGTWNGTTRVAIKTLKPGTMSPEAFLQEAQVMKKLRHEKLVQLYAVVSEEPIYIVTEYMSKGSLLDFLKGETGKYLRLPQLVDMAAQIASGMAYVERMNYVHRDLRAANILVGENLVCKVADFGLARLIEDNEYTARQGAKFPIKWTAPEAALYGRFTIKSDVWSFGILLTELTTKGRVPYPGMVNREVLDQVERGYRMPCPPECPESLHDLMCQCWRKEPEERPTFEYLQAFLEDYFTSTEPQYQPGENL

| SMILES | inhibition [%] |
| --- | --- |
| C[C@@H](O)[C@H](NC(=O)OC(C)(C)C)C(=O)Oc1c(-c2ccc(O)c(O)c2)oc2cc(O)cc(O)c2c1=O | 76.1 |
| CC(C)[C@H](NC(=O)OC(C)(C)C)C(=O)Oc1c(-c2ccc(O)c(O)c2)oc2cc(O)cc(O)c2c1=O | 52.5 |
| CC(C)(C)OC(=O)N[C@@H](CC(N)=O)C(=O)Oc1c(-c2ccc(O)c(O)c2)oc2cc(O)cc(O)c2c1=O | 50.8 |
| CC(=O)N[C@@H](CC(C)C)C(=O)Oc1c(-c2ccc(O)c(O)c2)oc2cc(O)cc(O)c2c1=O | 39 |
| C[C@H](O)[C@@H](NC(=O)OC(C)(C)C)C(=O)Oc1c(-c2ccc(O)c(O)c2)oc2cc(O)cc(O)c2c1=O | 71 |
| CC(C)(C)n1nc(-c2ccc(Cl)cc2)c2c(N)ncnc21 | 99 |
| CC(C)(C)OC(=O)NCC(=O)Oc1c(-c2ccc(O)c(O)c2)oc2cc(O)cc(O)c2c1=O | 76.2 |
| CC(C)(C)OC(=O)N[C@@H](Cc1c[nH]c2ccccc12)C(=O)Oc1c(-c2ccc(O)c(O)c2)oc2cc(O)cc(O)c2c1=O | 44.4 |
| CC(=O)N[C@@H](Cc1ccccc1)C(=O)Oc1c(-c2ccc(O)c(O)c2)oc2cc(O)cc(O)c2c1=O | 60.5 |
| CC(C)C[C@@H](NC(=O)OC(C)(C)C)C(=O)Oc1c(-c2ccc(O)c(O)c2)oc2cc(O)cc(O)c2c1=O | 44.5 |
| CC(C)[C@@H](NC(=O)OC(C)(C)C)C(=O)Oc1c(-c2ccc(O)c(O)c2)oc2cc(O)cc(O)c2c1=O | 40.7 |
| CC(=O)N1CCC[C@H]1C(=O)Oc1c(-c2ccc(O)c(O)c2)oc2cc(O)cc(O)c2c1=O | 24.3 |
| CC(C)C[C@H](NC(=O)OC(C)(C)C)C(=O)Oc1c(-c2ccc(O)c(O)c2)oc2cc(O)cc(O)c2c1=O | 55.4 |
| CC(C)(C)OC(=O)N1CCC[C@H]1C(=O)Oc1c(-c2ccc(O)c(O)c2)oc2cc(O)cc(O)c2c1=O | 27.7 |
| C[C@H](NC(=O)OC(C)(C)C)C(=O)Oc1c(-c2ccc(O)c(O)c2)oc2cc(O)cc(O)c2c1=O | 51.4 |
| CC(C)(C)OC(=O)N[C@@H](Cc1ccccc1)C(=O)Oc1c(-c2ccc(O)c(O)c2)oc2cc(O)cc(O)c2c1=O | 40.9 |

Molecular target: T1, Proto-oncogene tyrosine-protein kinase Src
Assay: Inhibition of Src
How it was run: as §1

| SMILES | IC50 [µM] |
| --- | --- |
| C[C@@H](O)[C@H](NC(=O)OC(C)(C)C)C(=O)Oc1c(-c2ccc(O)c(O)c2)oc2cc(O)cc(O)c2c1=O | 3.5 |
| CC(C)[C@H](NC(=O)OC(C)(C)C)C(=O)Oc1c(-c2ccc(O)c(O)c2)oc2cc(O)cc(O)c2c1=O | 7.4 |
| CC(C)(C)OC(=O)N[C@@H](CC(N)=O)C(=O)Oc1c(-c2ccc(O)c(O)c2)oc2cc(O)cc(O)c2c1=O | 9.9 |
| C[C@H](O)[C@@H](NC(=O)OC(C)(C)C)C(=O)Oc1c(-c2ccc(O)c(O)c2)oc2cc(O)cc(O)c2c1=O | 4.9 |
| CC(C)(C)OC(=O)NCC(=O)Oc1c(-c2ccc(O)c(O)c2)oc2cc(O)cc(O)c2c1=O | 3.3 |
| CC(=O)N[C@@H](Cc1ccccc1)C(=O)Oc1c(-c2ccc(O)c(O)c2)oc2cc(O)cc(O)c2c1=O | 5.9 |
| O=c1c(O)c(-c2ccc(O)c(O)c2)oc2cc(O)cc(O)c12 [QUERCETIN] | 15 |
| CC(C)C[C@H](NC(=O)OC(C)(C)C)C(=O)Oc1c(-c2ccc(O)c(O)c2)oc2cc(O)cc(O)c2c1=O | 4.2 |
| C[C@H](NC(=O)OC(C)(C)C)C(=O)Oc1c(-c2ccc(O)c(O)c2)oc2cc(O)cc(O)c2c1=O | 6.5 |

Source: ChEMBL document CHEMBL1158361, “Discovering novel quercetin-3-O-amino acid-esters as a new class of Src tyrosine kinase inhibitors” (Eur J Med Chem, 2009)
